Results from ChEMBL document CHEMBL4049455, “Discovery of a B-Cell Lymphoma 6 Protein-Protein Interaction Inhibitor by a Biophysics-Driven Fragment-Based Approach” (J Med Chem, 2017).
One block for each compound: values may come before it. The source made the active and inactive calls. The rule behind the calls is not given here.

How the values were obtained:
[1] = biological target: T1, B-cell lymphoma 6 protein (Homo sapiens, UniProt P41182); assay: Binding affinity to captured wild-type human biotinylated Avi-tagged BCL6 BTB domain (5 to 129 amino acid residues) expressed in Escherichia coli BL21 (DE3) by SPR analysis
[2] = test system: B-cell lymphoma 6 protein (Homo sapiens), P41182 [C8Q,C67R,C84N]; assay: Binding affinity to human biotinylated His/Avi/SUMO/FLAG-tagged BCL6 BTB domain (5 to 129 amino acid residues) C8Q/C67R/C84N triple mutant expressed in Escherichia coli BL21 (DE3) by STD-NMR spectroscopy
In short: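 STD-NMR was run on a sample of 400 μM ligand with 20 μM BCL6 BTB at 15 °C, using 32 scans. On- and off-resonance saturation was at 0.4 and 30 ppm, with 2.0 s total saturation. Binding was read as signal decrease on on-resonance irradiation.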

[3] = test system: B-cell lymphoma 6 protein (Homo sapiens), P41182 [C8Q,C67R,C84N]; assay: Inhibition of BCoR peptide binding to human biotinylated His/Avi/SUMO/FLAG-tagged BCL6 BTB domain (5 to 129 amino acid residues) C8Q/C67R/C84N triple mutant expressed in Escherichia coli BL21 (DE3) by SPR competition assay
[4] = test system: B-cell lymphoma 6 protein (Homo sapiens), P41182 [C8Q,C67R,C84N]; assay: (§1) Binding affinity to human biotinylated Avi-tagged BCL6 BTB domain C8Q/C67R/C84N triple mutant expressed in Escherichia coli BL21 (DE3) using 3 % DMSO by SPR analysis
In short: (§2)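 SPR (Biacore 4000) binding of BCoR peptide to immobilized wild-type or Cys-mutant BTB in running buffer containing 1%, 3% or 5% DMSO. Peptide ran from a top concentration of 100 μM in 2-fold dilutions. KD and Rmax were fitted from equilibrium response against peptide concentration.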

[5] = biological target: T2, B-cell lymphoma 6 protein (Homo sapiens, UniProt P41182, C67R/C84N/C8Q); assay: as §1; in short: as §2
[6] = biological target: T1, B-cell lymphoma 6 protein; assay: Binding affinity to wild-type human biotinylated Avi-tagged BCL6 BTB domain (5 to 129 amino acid residues) expressed in Escherichia coli BL21 (DE3) using 5 % DMSO by SPR analysis; in short: as §2
[7] = biological target: T1, B-cell lymphoma 6 protein; assay: Binding affinity to wild-type human biotinylated Avi-tagged BCL6 BTB domain (5 to 129 amino acid residues) expressed in Escherichia coli BL21 (DE3) using 3 % DMSO by SPR analysis; in short: as §2
[8] = biological target: T1, B-cell lymphoma 6 protein; assay: Binding affinity to wild-type human biotinylated Avi-tagged BCL6 BTB domain (5 to 129 amino acid residues) expressed in Escherichia coli BL21 (DE3) using 1 % DMSO by SPR analysis; in short: as §2
[9] = test system: B-cell lymphoma 6 protein (Homo sapiens), P41182 [C8Q,C67R,C84N]; assay: (§3) Binding affinity to human biotinylated Avi-tagged BCL6 BTB domain C8Q/C67R/C84N triple mutant expressed in Escherichia coli BL21 (DE3) using 5 % DMSO by SPR analysis; in short: as §2
[10] = biological target: T2, B-cell lymphoma 6 protein; assay: as §3; in short: as §2
[11] = test system: B-cell lymphoma 6 protein (Homo sapiens), P41182 [C8Q,C67R,C84N]; assay: (§4) Binding affinity to human biotinylated Avi-tagged BCL6 BTB domain C8Q/C67R/C84N triple mutant expressed in Escherichia coli BL21 (DE3) using 1 % DMSO by SPR analysis; in short: as §2
[12] = biological target: T2, B-cell lymphoma 6 protein; assay: as §4; in short: as §2
[13] = biological target: T2, B-cell lymphoma 6 protein; assay: Binding affinity to captured human biotinylated Avi-tagged BCL6 BTB domain (5 to 129 amino acid residues) C8Q/C67R/C84N triple mutant expressed in Escherichia coli BL21 (DE3) by SPR analysis
In short: (§5)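 Biacore 4000 SPR. Biotinylated BTB (mutant or wild-type) was captured, and wild-type was also amine-coupled on a separate spot, with NeutrAvidin detected as a reference spot. Responses were referenced between spots. Fragments were run from a top concentration of 1 mM in 2-fold dilutions. KD came from equilibrium response plotted against concentration, with BCoR peptide (100 μM) as the positive control.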

[14] = biological target: T1, B-cell lymphoma 6 protein; assay: Binding affinity to coupled wild-type human biotinylated Avi-tagged BCL6 BTB domain (5 to 129 amino acid residues) expressed in Escherichia coli BL21 (DE3) by SPR analysis; in short: as §5
[15] = biological target: T1, B-cell lymphoma 6 protein; assay: Binding affinity to 6His-tagged human BCL6 BTB domain (7 to 128 amino acid residues) expressed in Escherichia coli Rosetta (DE3) after 1 min by fluorescence polarization assay
[16] = biological target: T1, B-cell lymphoma 6 protein; assay: Binding affinity to recombinant RED-NHS labeled BCL6 BTB domain (unknown origin) expressed in Escherichia coli BL21 (DE3) after 10 mins by microscale thermophoresis method

Kd [1]: 9.3 µM
Compound: O=C1Cc2cc(Nc3ncncc3Cl)ccc2N1

Kd [1]: 180 µM
Compound: Nc1ncc(F)c(Nc2ccccc2)n1

Activity [2]: Active | inhibition [3]: Active
Compound: Nc1ncnc(Nc2ccccc2)n1

Rmax [4]: 302 RU | Kd [5]: 21 µM | Kd [6]: 12 µM | Rmax [6]: 243 RU | Kd [7]: 9.3 µM | Rmax [7]: 242 RU | Kd [8]: 7.5 µM | Rmax [8]: 245 RU | Rmax [9]: 304 RU | Kd [10]: 25 µM | Rmax [11]: 311 RU | Kd [12]: 17 µM | Activity [1]: Dose-dependent effect | Kd [1]: 17 µM | Kd [13]: 40 µM | Kd [14]: 14 µM
Compound: Ac-RSEIISTAPSSWVVPPK-OH

Kd [1]: 3000 µM
Compound: Nc1nccc(Nc2ccccc2)n1

Kd [15]: 1000 µM
Compound: CO[C@H]1/C=C/O[C@@]2(C)Oc3c(C)c(O)c4c(O)c(cc(O)c4c3C2=O)NC(=O)/C(C)=C\C=C\[C@H](C)[C@H](O)[C@@H](C)[C@@H](O)[C@@H](C)[C@H](OC(C)=O)[C@@H]1C [RIFAMYCIN]

Kd [16]: 129 µM
Compound: O=C(O)CC(C(=O)O)N1C(=O)/C(=C2/C(=O)Nc3ccc(Br)cc32)SC1=S (stereo not drawn)
